The record followed here is the EternaBench riboswitch data.

In this data set the test system is MS2 coat protein. The data set can be described thus: apparent Kd, MS2 coat protein; higher = weaker binding; RNA-MaP array; theophylline 2 mM where present. The procedure, abridged:
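Stalled E. coli RNA polymerase transcribed the designs on Illumina sequencing-chip clusters. SNAP-549-labelled MS2 coat protein was titrated from 0.7 or 1.5 nM, doubling to 3 µM, without and then with constant ligand, in 100 mM Tris-HCl pH 7.5, 80 mM KCl, 4 mM MgCl2, BSA, DTT, yeast tRNA and Tween-20. Per-cluster binding curves were fitted to green signal normalised to red-channel RNA signal and control-cluster median Fmax. The apparent Kd is the median of the filtered fits.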

[1] abbreviates: designed as: ON switch for theophylline, no ligand.
[2] abbreviates: ligand present: theophylline, designed as: ON switch for theophylline.
[3] abbreviates: designed as: OFF switch for theophylline, no ligand.
[4] abbreviates: ligand present: theophylline, designed as: OFF switch for theophylline.

As for “AACCGAGGCUAUCCUCUAAGAAUAUGUGAUACCAGAAUAAUUUUAUUCCCUUGGCAGCAUGACAUGAGGAUCACCCAUGUGUCUU”, the apparent Kd (as a rule, the concentration giving half-maximal binding under the conditions of the assay) under setting [1] was 134 nM and the “apparent Kd” value under setting [2] was found to be 134 nM.

As for “GUCAGUAGAACAGAUACCAGUCAAAAGCUGUGAUCUCAUAACAUGAGGAUCACCCAUGUUGACCCUUGGCAGCUGUGGGCGAGGG”, the “apparent Kd” value runs as follows: under setting [3], 19.6 nM; under setting [4], 64.6 nM.

For the sequence “UGAGAUCCUCAUGAUACCAGUGUACUACAUGAGGAUCACCCAUGUAGCAACAUCUGUAGACACCCUUGGCAGCAUGAGACCACGU”, the “apparent Kd” value was 18.3 nM under setting [1] and 23.7 nM under setting [2].

Regarding “UGGUACAUGAGGAUCACCCAUGUUCCAGAUACCAGACUCCCGGUGGUCCCUUGGCAGCUGGUGGUACAUGAGGAUCACCCAUGUG”, the “apparent Kd” value by setting is: under setting [3], 30.4 nM; under setting [4], 49.9 nM.

Turning to “GAACAUGAGGAUCACCCAUGUAAAACAGAUACCAGUGAUAUAAUACACCCUUGGCAGCUGUAGCUGAAUAAUAAUUCCCUCAAGC”, the “apparent Kd” value is, setting by setting: under setting [1], 15.5 nM; under setting [2], 18.4 nM.

For the sequence “AUUUUUCUAUCAGAUACCAGACAAUUUUAGACAUGAGGAUCACCCAUGUAUAGGGUGUUCGUCCCUUGGCAGCUGUUAAGUUUAA”, the “apparent Kd” value by setting is: under setting [1], 190 nM; under setting [2], 205 nM.

As to “UCGCUCGCAGAAAUGCGAGCGAGUUGCGAUACCAGCCCGGAAACGGGCCCUUGGCAGCGCACAUGAGGAUCACCCAUGUCAUGUU”, the “apparent Kd” value by setting is: under setting [3], 17.4 nM; under setting [4], 23.8 nM.

Turning to “AGCGACAUGCGUGAUACCAGCUACAUGAGGAUCACCCAUGUCAGUAGGAAACUGCUGUGUAGCCCUUGGCAGCACAGUGCAUGUC”, the “apparent Kd” value came out at 34.9 nM under setting [3] and 38.6 nM under setting [4].

As for “AUAAGGUAUCUGCUAUCCUCAUGAGCAGAUACCAGCUAGGAAACUAGCCCUUGGCAGCUGCAACAUGAGGAUCACCCAUGUAAUA”, the “apparent Kd” value under setting [3] was found to be 409 nM and the “apparent Kd” value under setting [4] was found to be 92.3 nM.

For “GCACCAGGUACGGAUACCAGCUGCCAUAGUUACAUGAGGAUCACCCAUGUGAUCUAUUGUAGCCCUUGGCAGCUGUACCUGGUGC”, the “apparent Kd” value is, setting by setting: under setting [1], 104 nM; under setting [2], 92.4 nM.

In the case of “UGUAUGUGAUUUGAUACCAGACCAACUGGUAAAACAUGAGGAUCACCCAUGUAAACUUGGGUCCCUUGGCAGCAAAUCGCAUACU”, the “apparent Kd” value was 80.5 nM under setting [1] and 10.9 nM under setting [2].

As to “ACGACGCAUACAGAUACCAGUAGCCGAGAAACAUGAGGAUCACCCAUGUCGAGCGACAACUGCCCUUGGCAGCUGUAUGCGUCAG”, the “apparent Kd” value runs as follows: under setting [1], 8.49 nM; under setting [2], 8.34 nM.

On to “UAAAACAUGAGGAUCACCCAUGUAAUUGAUACCAGAGUGAUGAUCCUCCCUUGGCAGCAAAUAACGCAUUGAUUACAAUGCGAAA”, for which the “apparent Kd” value runs as follows: under setting [1], 42.7 nM; under setting [2], 215 nM.

As to “UACAUGAGGAUCACCCAUGUAUGAAUAGAUACCAGAUAAAAUAAGGUCCCUUGGCAGCUAGUGAAUAAAGGGUGGGUAAAAUAAU”, the “apparent Kd” value worked out at 9.22 nM under setting [3] and 9.51 nM under setting [4].

Consider “GUGUUUGUGUGAGAUACCAGUGAGGCCACAUGAGGAUCACCCAUGUCCCUCACUCCGGCCCACCCUUGGCAGCUCUUAUAGUAGU”, for which the “apparent Kd” value under setting [3] is 9.39 nM and the “apparent Kd” value under setting [4] came to 38.4 nM.

As to “UUCAGUACAACAGAUACCAGACAGUACUCUAAAUUGCAACAUGAGGAUCACCCAUGUAUAGUCCCUUGGCAGCUGUAAUGGGUGA”, the “apparent Kd” value reads like this: under setting [1], 114 nM; under setting [2], 174 nM.

Regarding “AAUCUGUCGGGUGAUACCAGCCUCGGCACGUCUCGUGCCGAACAUGAGGAUCACCCAUGUGGCCCUUGGCAGCACAUGACAAAUC”, the “apparent Kd” value under setting [1] came to 258 nM and the “apparent Kd” value under setting [2] was determined as 88.6 nM.

In the case of “UCGCAUUGCUGCGAUACCAGACAUGAGGAUCACCCAUGUACCAAGGUACGAAAAUAACAUGUCCCUUGGCAGCGCAGCAAUGCGU”, the “apparent Kd” value under setting [3] amounted to 12.8 nM and the “apparent Kd” value under setting [4] amounted to 322 nM.

Turning to “UUCUACAUGAGGAUCACCCAUGUGGGUGAUACCAGCACUUUUUGGUGCCCUUGGCAGCACAUGAGAAUACCGUACGAUCGGUGAU”, the “apparent Kd” value amounted to 376 nM under setting [1] and 615 nM under setting [2].

For the sequence “UACAUGAGGAUCACCCAUGUAUGAAUGGAUACCAGAUAAAAUAAGGUCCCUUGGCAGCUAGUGAAUCGAGGGUGGGUAUCAUGUU”, the “apparent Kd” value by setting is: under setting [3], 10.5 nM; under setting [4], 11.2 nM.

For the sequence “CAAUAAGUAACUGAUACCAGUGUACUGACAUGAGGAUCACCCAUGUUGGGUUUUGUUGUACACCCUUGGCAGCAGAAUCUUAUUG”, the “apparent Kd” value by setting is: under setting [3], 60.3 nM; under setting [4], 80.7 nM.

With “AGCGCAGGUCCUGAUACCAGUGACAUGAGGAUCACCCAUGUCCGAUGGGCCUGCCUCUGACACCCUUGGCAGCAGGGCUUGUGCU”, the “apparent Kd” value is 23.7 nM under setting [3] and 29.8 nM under setting [4].

Regarding “AAACUGGGUGUAAAAUAAAUAAUCACUGAUACCAGACUAUAGUAUGUCCCUUGGCAGCAGAAACAUGAGGAUCACCCAUGUAAUA”, the “apparent Kd” value under setting [3] was found to be 21.7 nM and the “apparent Kd” value under setting [4] came out at 21.3 nM.

Regarding “CAUGUUGUUGAAGAUACCAGAUUCUGAACGUUCACAUGAGGAUCACCCAUGUAAGUCCGAGUCCCUUGGCAGCUUAUACAGGUGG”, the “apparent Kd” value runs as follows: under setting [1], 53 nM; under setting [2], 14.7 nM.

For the sequence “CUCCGAGGCUAUACUAUCCGCCUCUGUGAUACCAGAAUACCUAUAUUCCCUUGGCAGCAUCACAUGAGGAUCACCCAUGUGCCAU”, under setting [2], the “apparent Kd” value stood at 15.1 nM.

For “GUUAUGGACCUGGAUACCAGCUGGUACAAGGGCGGUCUACAUGAGGAUCACCCAUGUGUCAGCCCUUGGCAGCCAGCAACCGGCA”, the “apparent Kd” value under setting [3] came out at 9.28 nM and the “apparent Kd” value under setting [4] turned out to be 11.8 nM.

Take “UGACAUUGCUCAGAUACCAGACAUGAGGAUCACCCAUGUACCAAGAGUACAAAUUAAAAUGUCCCUUGGCAGCUGAGCAAUGUCU”: the “apparent Kd” value came to 19.6 nM under setting [3] and 483 nM under setting [4].

Regarding “AGCGGAACGGAAGGGUCCCAAAAUUGUGAUACCAGCCUUGAAUCCGGCCCUUGGCAGCACAUGAGGAUCACCCAUGUACUGCGAU”, the “apparent Kd” value by setting is: under setting [3], 12.9 nM; under setting [4], 39.4 nM.

For the sequence “AUGUCAUUGGUGCAGCUGUUAAAUGGCGAUACCAGCGUGGAAACACGCCCUUGGCAGCGCCAAAACAUGAGGAUCACCCAUGUUA”, the “apparent Kd” value was determined as 28 nM under setting [3] and 83 nM under setting [4].

For the sequence “UCCACAUGAGGAUCACCCAUGUAAUCAGAUACCAGUGACGAAAGUCACCCUUGGCAGCUGAUUACUUUAGUUCGAGGGUGUUUGA”, the “apparent Kd” value by setting is: under setting [3], 102 nM; under setting [4], 202 nM.

Consider “ACCAUGUAAUCAGAUACCAGACAUCUUUUAAAUCAUAUUACAUGAGGAUCACCCAUGUUGGUCCCUUGGCAGCUGAAAUAUUUUU”, for which the “apparent Kd” value under setting [1] worked out at 205 nM and the “apparent Kd” value under setting [2] turned out to be 46.4 nM.

As to “UUUUUUAACAUGGCGUAUCGGAAAACCGAUACCAGUACAGAAAUGUACCCUUGGCAGCGGCGUUUUACAUGAGGAUCACCCAUGU”, the “apparent Kd” value runs as follows: under setting [3], 29.4 nM; under setting [4], 193 nM.

In the case of “AAUAAGCAGCUGCAAGGUGAUCCUGCAGAUACCAGCUAGGAAACUAGCCCUUGGCAGCUGCAACAUGAGGAUCACCCAUGUAAUA”, the “apparent Kd” value under setting [3] was 34.8 nM and the “apparent Kd” value under setting [4] amounted to 85.3 nM.

For “UUUACAUGAGGAUCACCCAUGUGCCAUGAUACCAGACAUGAAAAUGUCCCUUGGCAGCAUGAAAGAUCCACGUCGGAAACGACGG”, the “apparent Kd” value under setting [1] turned out to be 176 nM and the “apparent Kd” value under setting [2] stood at 308 nM.

On to “UGUAACAUGAGGAUCACCCAUGUGCACGAUACCAGCUUCGAAAGAGGCCCUUGGCAGCGUAUGCGUAAGCUGUAUAAUAUAUAUC”, for which the “apparent Kd” value was 11.4 nM under setting [1] and 13.6 nM under setting [2].

For “GCUGUAAGUGCAGAUACCAGCGUGUUAUAUUUCUAAUGACAUGAGGAUCACCCAUGUAAAUGCCCUUGGCAGCUGCACUUACAGC”, the “apparent Kd” value was determined as 16.1 nM under setting [1] and 16.9 nM under setting [2].

As for “AUCUCAUAGAGUGAUACCAGACUACAUGAGGAUCACCCAUGUUACAUUUAAAUAUCAUUUGUCCCUUGGCAGCACAUUAAGUACA”, the “apparent Kd” value under setting [3] was determined as 24.3 nM and the “apparent Kd” value under setting [4] turned out to be 15.2 nM.

As for “ACGACGCAUAGUGAUACCAGUACAACAUGAGGAUCACCCAUGUCACAUAUGUUGUAAUAGUGCCCUUGGCAGCACUAUGCGUCAG”, the “apparent Kd” value by setting is: under setting [1], 155 nM; under setting [2], 17.6 nM.

Regarding “AUGGCGUUGGUGUAGCUGUGAAAUGGCGAUACCAGCGUGGAAACACGCCCUUGGCAGCGCCAAAACAUGAGGAUCACCCAUGUUA”, the “apparent Kd” value is, setting by setting: under setting [3], 20.1 nM; under setting [4], 96.6 nM.

Take “UAAAACAUGAGGAUCACCCAUGUAUUUGAUACCAGAGUGAUGAUCCUCCCUUGGCAGCAAAUAACGCAUUGAUUACAAUGCGAAA”: the “apparent Kd” value came out at 42.8 nM under setting [1] and 143 nM under setting [2].

On to “AGCGACAUGCGUGAUACCAGCUACAUGAGGAUCACCCAUGUCAGCAGGAAACUGCUGUGUAGCCCUUGGCAGCACAGUGCAUGUC”, for which the “apparent Kd” value under setting [3] was determined as 12.7 nM and the “apparent Kd” value under setting [4] is 24.7 nM.

With “UCGCAUUGCUCAGAUACCAGACAUGAGGAUCACCCAUGUACCAAGGUAACCGAAAGGCAUGUCCCUUGGCAGCUGAGCAAUGCGU”, the “apparent Kd” value is, setting by setting: under setting [3], 12.1 nM; under setting [4], 225 nM.

With “ACAAGUCCUCAUGAUACCAGCGAUGAGACAUAGUCUCAACAUGAGGAUCACCCAUGUAUUCGCCCUUGGCAGCAUACGGUUUUUG”, the “apparent Kd” value was found to be 301 nM under setting [1] and 28.5 nM under setting [2].

On to “AAGGGUGAGUCUCUAAUCCGUUUGACGGAUACCAGCGAGAGAUAUCGCCCUUGGCAGCCGACGACAUGAGGAUCACCCAUGUAAA”, for which the “apparent Kd” value runs as follows: under setting [3], 14.7 nM; under setting [4], 17.2 nM.

Take “UUUGAAAUAACAGAUACCAGCGUGUUAUAAAACAUGAGGAUCACCCAUGUAGUGAUCAAGCGCCCUUGGCAGCUGGUAUUUUAGG”: the “apparent Kd” value by setting is: under setting [1], 85.4 nM; under setting [2], 196 nM.

For “AGCGCUGUGCAUGAUACCAGCUACAUGAGGAUCACCCAUGUGCGUCAGAAAUGACUGUGUAGCCCUUGGCAGCAUAAAGCAUGUA”, the “apparent Kd” value is 19 nM under setting [3] and 58.8 nM under setting [4].

On to “AAGAAGUUUUGAUUUUUAUGAAGUAGUGAUACCAGUCAAGAAAGAGACCCUUGGCAGCGCAACAUGAGGAUCACCCAUGUAAGAA”, for which the “apparent Kd” value reads like this: under setting [3], 25.4 nM; under setting [4], 27.2 nM.
